Reference: paper PMC6980386 (Traffic (Copenhagen, Denmark), 2019)
Entries after “also recorded” stand apart in the source; their conditions may differ.

How the values were obtained:
FL huCD4 F7A = FL huCD4 F7A (Homo sapiens, UniProt P01730, F7A); experiment: CADA down-modulation of cellular huCD4; assay type: cell-based
Summary of the method: (§1)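 HEK293T cells, seeded overnight in DMEM with 10% serum, 1 mM sodium pyruvate and 0.075% NaHCO₃, were lipofected with full-length human CD4 (WT or mutant). Test compound in DMSO was added 6 h post-transfection as 1:5 serial dilutions (50–0.016 μM) for 48 h. Surface CD4 was stained with FITC/APC anti-CD4 (SK3) and read by flow cytometry. IC50 is 50% of the untreated signal, from four-parameter fits of ≥3 replicate experiments. FC is mutant/WT mean IC50.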

huCD4_1–32-YFP L11A = huCD4_1–32-YFP L11A (Homo sapiens, UniProt P01730, L11A); experiment: CADA inhibition of huCD4_1–32-YFP secretion; assay type: cell-based
Summary of the method: (§2)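 HEK293T cells were grown in DMEM with 10% FBS and 10 mM HEPES, seeded and left to adhere overnight, then transiently transfected with plasmid by Lipofectamine. Test compound was added 6 h after transfection as a 1:5 serial dilution (50 to 0.016 μM) for 48 h. Secreted YFP in the supernatant was captured on GFP-Trap magnetic beads for 1 h, washed with PBS and measured by flow cytometry. IC50 is the concentration that halves the signal relative to the untreated control, taken from a four-parameter fit of at least three replicate experiments. FC is the mutant mean IC50 divided by the WT mean IC50.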

FL huCD4 A22V = FL huCD4 A22V (Homo sapiens, UniProt P01730, A22V); experiment: CADA down-modulation of cellular huCD4; assay type: cell-based
Summary of the method: as §1

huCD4_1–32-YFP K27A = experiment: CADA inhibition of huCD4_1–32-YFP secretion; assay type: cell-based, human
Summary of the method: as §2

huCD4_1–32-YFP K32A = huCD4_1–32-YFP K32A (Homo sapiens, UniProt P01730, K32A); experiment: CADA inhibition of huCD4_1–32-YFP secretion; assay type: cell-based; details: read-out: Secreted YFP IC50 (μM) Mean, HEK293T, CADA 48h
Summary of the method: as §2

huCD4_1–32-YFP H9A = huCD4_1–32-YFP H9A (Homo sapiens, UniProt P01730, H9A); experiment: CADA inhibition of huCD4_1–32-YFP secretion; assay type: cell-based
Summary of the method: as §2

huCD4_1–32-YFP L16A = huCD4_1–32-YFP L16A (Homo sapiens, UniProt P01730, L16A); experiment: CADA inhibition of huCD4_1–32-YFP secretion; assay type: cell-based
Summary of the method: as §2

huCD4_1–32-YFP N2A = huCD4_1–32-YFP N2A (Homo sapiens, UniProt P01730, N2A); experiment: CADA inhibition of huCD4_1–32-YFP secretion; assay type: cell-based
Summary of the method: as §2

huCD4_1–32-YFP R3A = huCD4_1–32-YFP R3A (Homo sapiens, UniProt P01730, R3A); experiment: CADA inhibition of huCD4_1–32-YFP secretion; assay type: cell-based
Summary of the method: as §2

FL huCD4 K26R = FL huCD4 K26R (Homo sapiens, UniProt P01730, K26R); experiment: CADA down-modulation of cellular huCD4; assay type: cell-based; details: HEK293T, 48h
Summary of the method: as §1

huCD4_1–32-YFP A21V = huCD4_1–32-YFP A21V (Homo sapiens, UniProt P01730, A21V); experiment: CADA inhibition of huCD4_1–32-YFP secretion; assay type: cell-based
Summary of the method: (§3)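 HEK293T cells were lipofected with human CD4 residues 1–32 fused to the N-terminus of YFP (secreted, no membrane anchor). Test compound was added 6 h post-transfection as 1:5 serial dilutions (50–0.016 μM) for 48 h. Supernatant was captured on GFP-Trap magnetic beads for 1 h, washed in PBS, and YFP was read by flow cytometry. IC50 is 50% of the untreated control, from four-parameter fits of ≥3 replicate experiments. FC is mutant/WT mean IC50.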

huCD4_1–32-YFP WT = huCD4_1–32-YFP WT (Homo sapiens, UniProt P01730); experiment: CADA inhibition of huCD4_1–32-YFP secretion; assay type: cell-based
Summary of the method: as §2

huCD4_1–32-YFP G31A = huCD4_1–32-YFP G31A (Homo sapiens, UniProt P01730, G31A); experiment: CADA inhibition of huCD4_1–32-YFP secretion; assay type: cell-based
Summary of the method: as §3

huCD4_1–32-YFP V29A = huCD4_1–32-YFP V29A (Homo sapiens, UniProt P01730, V29A); experiment: CADA inhibition of huCD4_1–32-YFP secretion; assay type: cell-based; details: + less, − more sensitive to CADA
Summary of the method: as §2

mouse CD4 (mCD4) = details: cell surface expression of mCD4; cited from earlier work
huCD4_1–32-YFP Q15A = huCD4_1–32-YFP Q15A (Homo sapiens, UniProt P01730, Q15A); experiment: CADA inhibition of huCD4_1–32-YFP secretion; assay type: cell-based
Summary of the method: as §2

FL huCD4 K26E = FL huCD4 K26E (Homo sapiens, UniProt P01730, K26E); experiment: CADA down-modulation of cellular huCD4; assay type: cell-based; details: HEK293T, 48h
Summary of the method: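 Transient transfection of HEK293T cells (Lipofectamine), seeded the night before. Test compound added 6 h post-transfection as a serial 1:5 dilution from 50 to 0.016 μM, then 48 h culture. Surface CD4 stained with FITC- or APC-labelled anti-human CD4 (clone SK3) and read by flow cytometry. IC50 is the concentration reducing signal to 50% of untreated control, interpolated from four-parameter curves (≥3 replicate experiments; 95% CI).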

huCD4_1–32-YFP R8A = huCD4_1–32-YFP R8A (Homo sapiens, UniProt P01730, R8A); experiment: CADA inhibition of huCD4_1–32-YFP secretion; assay type: cell-based; details: read-out: Secreted YFP IC50 (μM) Mean, HEK293T, CADA 48h
Summary of the method: as §2

huCD4_1–32-YFP V5A = huCD4_1–32-YFP V5A (Homo sapiens, UniProt P01730, V5A); experiment: CADA inhibition of huCD4_1–32-YFP secretion; assay type: cell-based
Summary of the method: as §2

FL huCD4 V28K = experiment: CADA down-modulation of cellular huCD4; assay type: cell-based, human; details: HEK293T, 48h
Summary of the method: as §1

[1] = target: truncated huCD4 D1D2 A17V (Homo sapiens, UniProt P01730, A17V); experiment: Cell-free in vitro translation and translocation; assay type: biochemical; details: 15 μM CADA
Summary of the method: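 Truncated huCD4 D1D2 (lacking glycosylation sites and membrane anchor) was made by PCR and transcribed with T7. Proteinase K protection ran 30 min on ice and was quenched with PMSF. Products were separated by SDS-PAGE and imaged by phosphor imaging. The SP-cleaved band was normalised to the matching control. Data are from 2–5 independent experiments, compared with WT by Welch t test.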

FL huCD4 L30A = FL huCD4 L30A (Homo sapiens, UniProt P01730, L30A); experiment: CADA down-modulation of cellular huCD4; assay type: cell-based
Summary of the method: as §1

[2] = + less, − more sensitive to CADA
[3] = read-out: Cellular huCD4 IC50 (μM) Mean, HEK293T, CADA 48h
[4] = read-out: Secreted YFP IC50 (μM) Mean, HEK293T, CADA 48h

SMILES: C=C1CN(S(=O)(=O)c2ccc(C)cc2)CCCN(Cc2ccccc2)CCCN(S(=O)(=O)c2ccc(C)cc2)C1 [CADA, Cyclotriazadisulfonamide]
- Cellular huCD4 FC (fold change of mean IC50 relative to WT) (FL huCD4 F7A; [2]): −4.2
- IC50 (FL huCD4 F7A; [3]): 0.13 µM
- Secreted YFP FC (fold change of mean IC50 relative to WT) (huCD4_1–32-YFP L11A; [2]): −3.3
- IC50 (huCD4_1–32-YFP L11A; [4]): 0.38 µM
- Cellular huCD4 FC (fold change of mean IC50 relative to WT) (FL huCD4 A22V; [2]): +1.5
- IC50 (FL huCD4 A22V; [3]): 0.79 µM
- Secreted YFP FC (fold change of mean IC50 relative to WT) (huCD4_1–32-YFP K27A; [2]): >+39
- IC50 (huCD4_1–32-YFP K27A; [4]): > 50 µM
- IC50 (huCD4_1–32-YFP K32A): 17.6 µM
- Secreted YFP FC (fold change of mean IC50 relative to WT) (huCD4_1–32-YFP H9A; [2]): +1.7
- IC50 (huCD4_1–32-YFP H9A; [4]): 2.13 µM
- Secreted YFP FC (fold change of mean IC50 relative to WT) (huCD4_1–32-YFP L16A; [2]): −3.2
- IC50 (huCD4_1–32-YFP L16A; [4]): 0.4 µM
- Secreted YFP FC (fold change of mean IC50 relative to WT) (huCD4_1–32-YFP N2A; [2]): −3.3
- IC50 (huCD4_1–32-YFP N2A; [4]): 0.39 µM
- Secreted YFP FC (fold change of mean IC50 relative to WT) (huCD4_1–32-YFP R3A; [2]): +1.6
- IC50 (huCD4_1–32-YFP R3A; [4]): 1.99 µM
- sensitivity to CADA (FL huCD4 K26R): kept full sensitivity to CADA
- Secreted YFP FC (fold change of mean IC50 relative to WT) (huCD4_1–32-YFP A21V; [2]): −1.6
- IC50 (huCD4_1–32-YFP A21V; [4]): 0.77 µM
- Secreted YFP FC (fold change of mean IC50 relative to WT) (huCD4_1–32-YFP WT; [2]): 1.00
- IC50 (huCD4_1–32-YFP WT; [4]): 1.27 µM
- Secreted YFP FC (fold change of mean IC50 relative to WT) (huCD4_1–32-YFP G31A; [2]): +2.0
- IC50 (huCD4_1–32-YFP G31A; [4]): 2.56 µM
- Secreted YFP FC (fold change of mean IC50 relative to WT) (huCD4_1–32-YFP V29A): −1.1
- sensitivity of mouse CD4 to CADA (mouse CD4 (mCD4)): not affected by CADA; also recorded: completely resistant to CADA
- Secreted YFP FC (fold change of mean IC50 relative to WT) (huCD4_1–32-YFP Q15A; [2]): >+39
- IC50 (huCD4_1–32-YFP Q15A; [4]): > 50 µM
- sensitivity to CADA (FL huCD4 K26E): copied the alanine substitution phenotypes
- IC50 (huCD4_1–32-YFP R8A): > 50 µM
- Secreted YFP FC (fold change of mean IC50 relative to WT) (huCD4_1–32-YFP V5A; [2]): −3.8
- IC50 (huCD4_1–32-YFP V5A; [4]): 0.33 µM
- increase in sensitivity to CADA (smaller IC50) relative to WT (FL huCD4 V28K): more than 3 fold
- inhibitory effect of CADA on protein translocation compared to WT [1]: significantly reduced
- Cellular huCD4 FC (fold change of mean IC50 relative to WT) (FL huCD4 L30A; [2]): +1.6
- IC50 (FL huCD4 L30A; [3]): 0.84 µM
